Reference: PubChem BioAssay
Activity calls are given as the source filed them.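 Rule for the calls, unless noted: active = viability at or below 10% of carrier control in both of two separate runs; inconclusive = viability at or below 10% in only one of the two runs; inactive = the rest.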

Assays:
[1] = Her2 expression decrease, cell viability multiplex – SKBR3 breast tumor cells, AlphaScreen, ATP viability, primary screen (AID 461;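 active = Her2 level under about 52% in both replicate screens, with viability over 70% of control, limit read from the data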;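 for Her2 level: lower value means less Her2 protein in the cells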;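 for viability: percent of carrier control wells set as 100% viability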); conditions: SKBR3 Her2 protein level, 18-24 h, measured here: SKBR3 viability, ATP luminescence, at 10 µM
[2] = biological target: Receptor tyrosine-protein kinase erbB-2 (Homo sapiens) (UniProt P04626); assay: as above; conditions: 18-24 h, at 10 µM, stronger effect = lower value
Sequence of Receptor tyrosine-protein kinase erbB-2 (Homo sapiens) (P04626 whole entry, looked up): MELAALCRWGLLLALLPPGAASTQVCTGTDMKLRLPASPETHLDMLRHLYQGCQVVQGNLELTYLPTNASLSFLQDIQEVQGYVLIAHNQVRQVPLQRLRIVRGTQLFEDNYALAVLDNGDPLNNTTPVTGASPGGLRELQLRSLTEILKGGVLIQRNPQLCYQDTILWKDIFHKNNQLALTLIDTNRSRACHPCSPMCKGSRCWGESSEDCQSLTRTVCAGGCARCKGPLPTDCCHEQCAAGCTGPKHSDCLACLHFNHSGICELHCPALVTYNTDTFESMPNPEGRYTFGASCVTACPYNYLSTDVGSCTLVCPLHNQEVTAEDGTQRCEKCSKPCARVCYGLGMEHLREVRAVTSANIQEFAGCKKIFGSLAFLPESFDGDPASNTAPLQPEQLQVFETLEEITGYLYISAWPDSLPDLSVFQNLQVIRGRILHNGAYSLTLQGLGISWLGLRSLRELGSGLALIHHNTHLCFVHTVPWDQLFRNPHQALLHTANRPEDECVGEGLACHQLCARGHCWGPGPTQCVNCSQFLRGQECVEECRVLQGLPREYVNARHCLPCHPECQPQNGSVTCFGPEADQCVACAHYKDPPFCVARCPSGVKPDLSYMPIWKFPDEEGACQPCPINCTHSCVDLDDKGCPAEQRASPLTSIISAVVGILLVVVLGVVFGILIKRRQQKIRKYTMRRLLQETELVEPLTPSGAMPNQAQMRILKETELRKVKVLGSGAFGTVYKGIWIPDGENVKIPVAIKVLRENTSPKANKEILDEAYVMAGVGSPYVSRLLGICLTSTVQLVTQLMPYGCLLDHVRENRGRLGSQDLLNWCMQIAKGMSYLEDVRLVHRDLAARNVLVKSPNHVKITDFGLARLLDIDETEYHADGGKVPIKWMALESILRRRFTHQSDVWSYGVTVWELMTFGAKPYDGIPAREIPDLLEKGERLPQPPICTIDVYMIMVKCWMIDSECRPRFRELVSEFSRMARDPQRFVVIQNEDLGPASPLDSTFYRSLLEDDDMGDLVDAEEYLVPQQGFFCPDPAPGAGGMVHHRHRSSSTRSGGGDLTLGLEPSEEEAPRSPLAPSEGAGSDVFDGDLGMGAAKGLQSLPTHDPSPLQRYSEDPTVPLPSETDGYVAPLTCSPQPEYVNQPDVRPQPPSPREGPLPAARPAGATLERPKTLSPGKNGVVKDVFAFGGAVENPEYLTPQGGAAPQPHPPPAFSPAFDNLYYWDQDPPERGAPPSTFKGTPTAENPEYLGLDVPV

[3] = reduced viability of SK-BR-3 breast cancer cells – cell-based, 24 h, human, pilot screen (AID 572); conditions: SK-BR-3 viability, CellTiter-Glo luminescence, at 10 µM, stronger effect = lower value;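 note: compound exposure lasted between 18 and 24 h rather than exactly 24 h; 100% = carrier-treated control wells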
[4] = HUVEC growth inhibition – cell-based, human, primary screen (AID 575;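 active = viability at or below 30% in both replicate assays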;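 note: 100% = median of untreated cell wells with 0.1% DMSO on each plate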); conditions: HUVEC proliferation, CellTiter-Glo luminescence, 72 h; at 10 µM; stronger effect = lower value
Outline: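 System: primary human umbilical vein endothelial cells; Quantity: 1250 endothelial cells in each well; Buffer or medium: supplemented EBM, 2% fetal bovine serum; Doses: one dose, 10 µM final, 0.1% DMSO; Incubation: 72 h compound incubation; Technique: ATP-based CellTiter-Glo luminescent read; Evaluation: percent of median DMSO-control luminescence; Controls: vehicle and MePR control wells.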

[5] = H69AR cell proliferation blockers – human, duplicate replicates, primary screen (AID 580;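 active = viability at or under a set limit in both replicates, limit being median viability minus 3 SD, cut at about 48% in these data, passing the limit was not always enough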;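 note: 100% = mean luminescence of untreated wells and 0% = no signal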); conditions: H69AR lung tumor cells viability, ATP luminescence, 72 h; at 10 µM; stronger effect = lower value
[6] = MRP1 drug-resistance reversers in H69AR cells – cell-based, doxorubicin co-treatment, pilot screen (AID 601;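 active = viability loss from added drug above about 55%, and viability with drug at most 40%, in both replicates, limit read from the data, passing the limit was not always enough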); conditions: CellTiter-Glo, 72 h, at 10 µM; for differential viability (reversal): stronger effect = higher value
[7] = yeast transport mutant growth inhibition pilot in 384-well plates, post-Golgi transport modulator project (AID 636; in the data active = inhibition above about 31%); conditions: absorbance 615 nm, about 18 h, stronger effect = higher value
[8] = growth suppression of yeast trafficking mutant, preliminary HTS, modulators of trafficking downstream of Golgi apparatus project, 1536-format plate, OD 615 nm (AID 637; in the data active = inhibition above about 30%); conditions: yeast transport mutant growth, absorbance 615 nm, 18 h; stronger effect = higher value
[9] = H69AR cells + 2 uM doxorubicin, measured here: viability with 2 uM doxorubicin, stronger effect = lower value
[10] = H69AR cells, compound alone cytotoxicity

SMILES | viability [1] | Her2 level [2] | viability [3] | viability [4] | viability [5] | differential viability (reversal) ([6]; H69AR cells + 2 uM doxorubicin) | viability [6, 9] | viability [6, 10] | inhibition [7] | inhibition [8]
CCOC(=O)C1CCN(c2c(NCCCN(CC)c3ccccc3)c(=O)c2=O)CC1 | 83.5% | 86.5% (inactive) | 83.5% (inactive) | 91.9% (inactive) | 81.1% (inactive) | 8.21% (inactive) | 72.9% | 81.1% | -1.18% (inactive) | 0.18% (inactive)
COc1ccccc1Nc1nc2ccccc2[nH]1 | 92% | 93.5% (inactive) | 92% (inactive) | 86.3% (inactive) | 72.8% (inactive) | -10.6% (inactive) | 83.4% | 72.8% | -9.07% (inactive) | -7.94% (inactive)
N#Cc1nc(-c2cccs2)oc1NCCc1ccccc1 | 93.5% | 86.5% (inactive) | 93.5% (inactive) | 84.3% (inactive) | 102% (inactive) | 18.3% (inactive) | 83.4% | 102% | -1.18% (inactive) | 1.29% (inactive)
Cc1ccc(NC(=O)CCN2CCc3ccccc3C2)cc1 | 91.5% | 92.5% (inactive) | 91.5% (inactive) | 109% (inactive) | 99.7% (inactive) | -0.975% (inactive) | 101% | 99.7% | -5.21% (inactive) | -4.92% (inactive)
CC1CN(c2nc3ccccn3c(=O)c2/C=C(\C#N)S(=O)(=O)c2ccccc2)CC(C)O1 (stereo not given) | 93.5% | 106% (inactive) | 93.5% (inactive) | 96.3% (inactive) | 90% (inactive) | 59% (active) | 31% | 90% | -0.53% (inactive) | -14.4% (inactive)
Cc1cccc2c1N(CC(=O)OC(C)C)C(=O)C2=O | 76.5% | 103% (inactive) | 76.5% (inactive) | 95% (inactive) | 75.2% (inactive) | -3.31% (inactive) | 78.5% | 75.2% | 1.67% (inactive) | 6.67% (inactive)
CCOc1ccc(-n2c(C)nc3c(cnn3-c3ccc(Cl)cc3)c2=O)cc1 | 95% | 99.5% (inactive) | 95% (inactive) | 80.3% (inactive) | 80.7% (inactive) | -6.13% (inactive) | 86.8% | 80.7% | -0.39% (inactive) | -3.06% (inactive)
COc1ccc(N2CCN(Cc3nc(-c4ccc(Cl)cc4Cl)no3)CC2)cc1 | 117% | 83.5% (inactive) | 117% (inactive) | 70.5% (inactive) | 91.5% (inactive) | 9.36% (inactive) | 82.2% | 91.5% | -4.68% (inactive) | -5.57% (inactive)
COc1ccc(CC(NC(C)=O)C(=O)NC2CCN(C(=O)Nc3ccc(C#N)cc3)CC2)cc1OC (stereo not given) | 93% | 91.5% (inactive) | 93% (inactive) | 117% (inactive) | 94.2% (inactive) | -3.13% (inactive) | 97.3% | 94.2% | -4.13% (inactive) | 2.79% (inactive)
Cc1ccc(Nc2cc(C)nc3ncnn23)c(Cl)c1 | 85% | 88.5% (inactive) | 85% (inactive) | 87% (inactive) | 97% (inactive) | 12.2% (inactive) | 84.9% | 97% | -3.33% (inactive) | -2.3% (inactive)
CCCCn1nnc(NC(=O)Cc2ccc(Cl)cc2)n1 | 112% | 134% (inactive) | 112% (inactive) | 106% (inactive) | 90% (inactive) | 17.9% (inactive) | 72.1% | 90% | -3.9% (inactive) | -3.5% (inactive)
CCn1c(COc2cccc3ccccc23)nnc1SCC(N)=O | 96% | 75% (inactive) | 96% (inactive) | 91% (inactive) | 91.1% (inactive) | 13% (inactive) | 78.2% | 91.1% | -4.21% (inactive) | 0.18% (inactive)
O=c1[nH]c(/C(=N\O)c2ccccc2)no1 | 93.5% | 82% (inactive) | 93.5% (inactive) | 83.2% (inactive) | 73.2% (inactive) | 32.5% (inactive) | 40.7% | 73.2% | -0.39% (inactive) | 5.74% (inactive)
Cc1ccc(-c2noc(C3CCCN(C(=O)c4ccc(F)cc4F)C3)n2)cc1 (stereo not given) | 99% | 94% (inactive) | 99% (inactive) | 87.4% (inactive) | 90% (inactive) | 1.88% (inactive) | 88.1% | 90% | -2.16% (inactive) | -9% (inactive)
CC(C)(C)C(=O)Oc1cc(N)n(S(=O)(=O)c2ccccc2)n1 | 93.5% | 101% (inactive) | 93.5% (inactive) | 102% (inactive) | 87.1% (inactive) | 3.59% (inactive) | 83.5% | 87.1% | 0.53% (inactive) | -5.27% (inactive)
COc1ccc(-n2c(SCC(=O)c3c(N)n(C)c(=O)n(C)c3=O)nc3ccccc32)cc1 | 105% | 71.5% (inactive) | 105% (inactive) | 90% (inactive) | 98.5% (inactive) | 12.6% (inactive) | 86% | 98.5% | -4.73% (inactive) | 1.9% (inactive)
NC(=O)COC(=O)CNC(=O)c1ccc(Cl)cc1 | 125% | 98% (inactive) | 125% (inactive) | 86.1% (inactive) | 101% (inactive) | 16.1% (inactive) | 84.7% | 101% | -2.4% (inactive) | -0.81% (inactive)
CCN1CCN(c2ncc(C(=O)N3CCN(c4ccccc4OC)CC3)c3ccccc23)CC1 | 81% | 87.5% (inactive) | 81% (inactive) | 98.8% (inactive) | 101% (inactive) | 14.7% (inactive) | 86.7% | 101% | -5.68% (inactive) | -1.8% (inactive)
COc1ccc(CNC(=O)CN(C(=O)c2ccc(CN3CCOCC3)o2)C2CCCC2)cc1 | 124% | 84.5% (inactive) | 124% (inactive) | 89% (inactive) | 93.1% (inactive) | 7.3% (inactive) | 85.8% | 93.1% | -1.87% (inactive) | 0.98% (inactive)
O=C(COC(=O)C12CC3CC(CC(O)(C3)C1)C2)N1CCN(S(=O)(=O)c2ccc(Cl)cc2)CC1 | 87.5% | 85.5% (inactive) | 87.5% (inactive) | 107% (inactive) | 83.6% (inactive) | -7.7% (inactive) | 91.3% | 83.6% | -3.33% (inactive) | -4.17% (inactive)
O=C(NCc1ccco1)c1csc(Nc2ccccc2Cl)n1 | 70.5% | 97.5% (inactive) | 70.5% (inactive) | 60.5% (inactive) | 78.2% (inactive) | -1.24% (inactive) | 79.4% | 78.2% | -8.24% (inactive) | -5.25% (inactive)
Cc1ccc(NC(=O)CSc2nnc(-c3cnccn3)n2Cc2ccco2)cc1C | 80.5% | 93% (inactive) | 80.5% (inactive) | 80.6% (inactive) | 104% (inactive) | 6.65% (inactive) | 97.5% | 104% | -1.82% (inactive) | -7.67% (inactive)
COC(=O)c1c(-c2cccs2)csc1NC(=O)CN1CCOCC1 | 103% | 98.5% (inactive) | 103% (inactive) | 86.6% (inactive) | 82.1% (inactive) | 0.685% (inactive) | 81.4% | 82.1% | -0.13% (inactive) | -1.13% (inactive)
COc1ccccc1OCCCCNCCO | 95.5% | 116% (inactive) | 95.5% (inactive) | 92% (inactive) | 101% (inactive) | 12.6% (inactive) | 88.7% | 101% | -1.56% (inactive) | -7.83% (inactive)
Cc1ccc(N2CCN(C(=O)c3ccccc3Br)CC2)c(C)c1 | 110% | 72% (inactive) | 110% (inactive) | 93% (inactive) | 89.2% (inactive) | 10.5% (inactive) | 78.6% | 89.2% | -5.6% (inactive) | 0.16% (inactive)
COc1ccc(C(=O)N(CCN2CCOCC2)CC(=O)NC2CCCC2)cc1OC | 83.5% | 106% (inactive) | 83.5% (inactive) | 111% (inactive) | 91.6% (inactive) | -0.805% (inactive) | 92.4% | 91.6% | -0.8% (inactive) | 8.36% (inactive)
COCCN(CC(=O)NCc1ccccc1)C(=O)CCC(=O)Nc1ccccn1 | 112% | 90.5% (inactive) | 112% (inactive) | 103% (inactive) | 92.9% (inactive) | 1.44% (inactive) | 91.5% | 92.9% | -4.8% (inactive) | 1.94% (inactive)
COc1ccc(NC(=O)Nc2cc(C)ccc2OC)cc1 | 101% | 109% (inactive) | 101% (inactive) | 96.1% (inactive) | 93.6% (inactive) | -4.12% (inactive) | 97.7% | 93.6% | 1.18% (inactive) | -3.11% (inactive)
C/C(N)=C(\C#N)C(=O)NCCc1ccccn1 | 81% | 102% (inactive) | 81% (inactive) | 108% (inactive) | 114% (inactive) | 7.44% (inactive) | 107% | 114% | -1.45% (inactive) | 1.48% (inactive)
Cc1cc(NC(=O)c2cc3ccccc3o2)cc(C)c1OCC(=O)N1CCOCC1 | 92.5% | 102% (inactive) | 92.5% (inactive) | 90.6% (inactive) | 90.3% (inactive) | 0.745% (inactive) | 89.5% | 90.3% | -6.89% (inactive) | -1.8% (inactive)
